The target of data set [1] is Sphingosine 1-phosphate receptor 2 (Homo sapiens, UniProt O95136). Kind of data set: Displacement of [33P]S1P from S1P2 expressed in CHO cells. It is filed as cell-based. The gist of the method:
(§1)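 Competitive radioligand binding with [33P]S1P on membranes from CHO cells expressing each of the five S1P receptor subtypes (S1P1–5).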

Data set [2] concerns the target T1, Sphingosine 1-phosphate receptor 3 (Homo sapiens, UniProt Q99500). Put plainly: Displacement of [33P]S1P from S1P3 expressed in CHO cells. It is filed as cell-based. The gist of the method:
as §1

For data set [3], the target named is T2, Sphingosine 1-phosphate receptor 1 (Homo sapiens, UniProt P21453). Put plainly: Displacement of [33P]S1P from S1P1 expressed in CHO cells. It is filed as cell-based. The gist of the method:
as §1

Data set [4] addresses T3, Sphingosine 1-phosphate receptor 4 (Homo sapiens, UniProt O95977).
T3 sequence (O95977 whole entry): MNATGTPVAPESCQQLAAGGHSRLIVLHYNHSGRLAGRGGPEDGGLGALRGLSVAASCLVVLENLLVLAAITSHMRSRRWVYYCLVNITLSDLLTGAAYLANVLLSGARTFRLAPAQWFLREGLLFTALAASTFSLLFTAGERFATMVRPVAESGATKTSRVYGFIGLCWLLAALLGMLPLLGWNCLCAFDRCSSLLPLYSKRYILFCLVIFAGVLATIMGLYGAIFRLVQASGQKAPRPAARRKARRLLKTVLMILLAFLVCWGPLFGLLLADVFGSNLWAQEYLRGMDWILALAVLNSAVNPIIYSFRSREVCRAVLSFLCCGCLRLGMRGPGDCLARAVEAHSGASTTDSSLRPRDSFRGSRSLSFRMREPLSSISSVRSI
Kind of data set: Displacement of [33P]S1P from S1P4 expressed in CHO cells. Type of data set: cell-based. The gist of the method: as §1

Data set [5] concerns the target T4, Sphingosine 1-phosphate receptor 5 (Homo sapiens, UniProt Q9H228). Kind of data set: Displacement of [33P]S1P from S1P5 expressed in CHO cells. Type of data set: cell-based. The gist of the method:
as §1

Data set [6] concerns the target T2, Sphingosine 1-phosphate receptor 1. Put plainly: Activity at S1P1 receptor by [35S]GTP-gammaS binding assay. Type of data set: functional. The following applies: filed as agonist. In general terms: GTPγS resists hydrolysis and so accumulates on activated G proteins.
Data set [7] concerns the target T1, Sphingosine 1-phosphate receptor 3. Kind of data set: Activity at S1P3 receptor by [35S]GTP-gammaS binding assay. It is filed as functional. Particulars: filed as agonist.
In data set [8] the target is T4, Sphingosine 1-phosphate receptor 5. Kind of data set: Activity at S1P5 receptor by [35S]GTP-gammaS binding assay. Type of data set: functional. Particulars: filed as agonist.
Data set [9] in a line: Plasma clearance in Sprague-Dawley rat at 1 mg/kg, iv or 2 mg/kg, po. It is filed as ADME, organism-based.
A short description of data set [10]: Volume of distribution in Sprague-Dawley rat at 1 mg/kg, iv or 2 mg/kg, po. Type of data set: ADME, organism-based. The following applies: in vivo, read-out: Vdss.
Data set [11] in a line: Half life in Sprague-Dawley rat at 1 mg/kg, iv or 2 mg/kg, po. Particulars: in vivo. It is filed as ADME, organism-based.
Data set [12] is described as follows: Bioavailability in Sprague-Dawley rat at 1 mg/kg, iv and 2 mg/kg, po. Type of data set: ADME, organism-based. Particulars: in vivo.
Data set [13] deals with Mus musculus. Kind of data set: Lowering of peripheral blood lymphocytes in mouse at 10 mg/kg. Type of data set: functional, organism-based. The arrangement: dose 10 mg/kg. The gist of the method: (§2)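 Mice were dosed orally, and circulating peripheral blood lymphocytes were counted 3 h after administration.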
Data set [14] is filed under the species Mus musculus. Put plainly: Lowering of peripheral blood lymphocytes in mouse. It is filed as functional. The procedure, abridged:
as §2

Calls of active or inactive are those of the source. Bounds are passed on as bounds.

T2 sequence (P21453 whole entry): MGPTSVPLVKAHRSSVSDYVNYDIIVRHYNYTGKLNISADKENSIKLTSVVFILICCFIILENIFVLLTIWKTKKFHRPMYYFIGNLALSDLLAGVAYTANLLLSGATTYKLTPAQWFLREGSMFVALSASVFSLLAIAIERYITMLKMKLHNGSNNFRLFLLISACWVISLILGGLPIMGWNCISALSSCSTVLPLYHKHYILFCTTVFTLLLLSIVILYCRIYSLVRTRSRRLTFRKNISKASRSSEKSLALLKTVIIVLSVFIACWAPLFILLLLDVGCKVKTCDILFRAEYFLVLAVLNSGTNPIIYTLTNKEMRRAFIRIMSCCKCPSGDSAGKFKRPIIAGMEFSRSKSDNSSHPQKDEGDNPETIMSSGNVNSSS
T4 sequence (Q9H228 whole entry): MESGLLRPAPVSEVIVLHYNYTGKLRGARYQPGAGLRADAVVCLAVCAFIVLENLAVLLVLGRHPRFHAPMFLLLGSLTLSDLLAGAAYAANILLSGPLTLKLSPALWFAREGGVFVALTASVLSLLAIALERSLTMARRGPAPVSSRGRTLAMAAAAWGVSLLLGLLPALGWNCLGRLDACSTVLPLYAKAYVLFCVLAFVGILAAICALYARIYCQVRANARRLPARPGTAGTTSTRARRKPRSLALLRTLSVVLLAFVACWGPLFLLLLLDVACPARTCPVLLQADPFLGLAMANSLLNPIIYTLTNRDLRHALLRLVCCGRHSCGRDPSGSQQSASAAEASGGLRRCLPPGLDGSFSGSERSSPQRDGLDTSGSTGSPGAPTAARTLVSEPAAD
T1 sequence (Q99500 whole entry): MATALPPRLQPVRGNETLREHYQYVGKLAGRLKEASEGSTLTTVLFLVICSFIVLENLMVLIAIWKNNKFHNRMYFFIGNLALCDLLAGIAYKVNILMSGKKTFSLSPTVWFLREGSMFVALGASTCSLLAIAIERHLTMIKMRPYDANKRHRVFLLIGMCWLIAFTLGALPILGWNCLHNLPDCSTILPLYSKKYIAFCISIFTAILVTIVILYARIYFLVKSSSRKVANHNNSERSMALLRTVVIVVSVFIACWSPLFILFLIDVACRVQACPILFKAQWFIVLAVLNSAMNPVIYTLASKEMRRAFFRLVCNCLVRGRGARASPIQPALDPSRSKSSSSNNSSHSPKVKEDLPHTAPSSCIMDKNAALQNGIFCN
Sphingosine 1-phosphate receptor 2, sequence (O95136 whole entry): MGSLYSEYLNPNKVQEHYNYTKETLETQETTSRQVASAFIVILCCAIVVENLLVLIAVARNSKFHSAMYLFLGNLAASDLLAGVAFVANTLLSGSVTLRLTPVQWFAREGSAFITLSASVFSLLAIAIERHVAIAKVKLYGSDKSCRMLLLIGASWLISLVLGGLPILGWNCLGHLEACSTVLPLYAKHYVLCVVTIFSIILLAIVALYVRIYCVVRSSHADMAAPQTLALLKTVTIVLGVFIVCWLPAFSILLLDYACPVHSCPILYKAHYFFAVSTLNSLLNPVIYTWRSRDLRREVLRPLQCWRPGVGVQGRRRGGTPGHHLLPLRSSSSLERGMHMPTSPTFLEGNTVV

Take `O=C(O)C[C@@H]1CC[C@H](c2ccc(-c3noc(-c4ccc([C@H]5CCC(F)(F)C5)cc4)n3)cc2)N1` (racemic): the IC50 in data set [1] was greater than 10000 nM; in data set [2], 2200 nM; in [3] it was 0.8 nM; in data set [4] it was 720 nM; in [5], 16 nM. Also, the Activity result in data set [6], in [7] and in data set [8] was “Agonist” throughout.
Consider `CC(C)Cc1ccc(-c2nc(-c3ccc([C@H]4CC[C@@H](CC(=O)O)N4)cc3)no2)cc1` (racemic), for which the IC50 in data set [1] is greater than 10000 nM; in [2], greater than 10000 nM; in data set [3] it was 3.3 nM; in data set [4] it was 1000 nM; in data set [5] it was 200 nM. Besides, the Activity entry in data set [6], in [7] and in data set [8] was “Agonist” in each case. In [9], this molecule showed a clearance of 6.6 mL/min/kg. For the same molecule, the Vd in data set [10] was 2.9 L/kg. The half-life in data set [11] is 4.1 h. The same molecule yielded a bioavailability in [12] of 48%. Further, the result with Mus musculus [13] was Active.
As to `O=C(O)C[C@@H]1CC[C@H](c2ccc(-c3noc(-c4ccc([C@@H]5CCC(F)(F)C5)cc4)n3)cc2)N1` (racemic) [listing 1 of 2 here], the Activity entry in [6], in data set [7] and in data set [8] was “Agonist” each time.
Take `O=C(O)C[C@@H]1CC[C@H](c2ccc(-c3noc(-c4ccc([C@@H]5CCC(F)(F)C5)cc4)n3)cc2)N1` (stereo in doubt; form 2) [listing 1 of 2 here]: the IC50 in data set [1] was greater than 10000 nM; in data set [2], 3800 nM; in data set [3], 0.64 nM; in [4] it was 720 nM; in [5] it was 15 nM. The molecule further registered a clearance in data set [9] of 9.7 mL/min/kg. In addition, the Vd in data set [10] is 2.3 L/kg. In addition, the half-life in [11] is 2.2 h. In addition, the bioavailability in data set [12] came out at 48%. Moreover, in the data set filed under Mus musculus [14], the ED50 was 0.3 mg/kg.
In the case of `O=C(O)C[C@@H]1CC[C@H](c2ccc(-c3noc(-c4ccc([C@@H]5CCC(F)(F)C5)cc4)n3)cc2)N1` (racemic) [listing 2 of 2 here], the concentration for half-maximal inhibition (IC50) in data set [1] (cho) is greater than 10000 nM; in data set [2] it was 2500 nM; in data set [3], 1.2 nM; in [4] it was 570 nM; in data set [5] it was 13 nM.
`CC(C)Cc1ccc(-c2nc(-c3ccc([C@H]4CC[C@@H](C(=O)O)N4)cc3)no2)cc1` (racemic): the IC50 in data set [1] is greater than 10000 nM; in data set [2] it was greater than 10000 nM; in data set [3], 75 nM; in data set [4] it was 1000 nM; in data set [5] it was 1280 nM. For the same molecule, the Activity entry in [6], in [7] and in data set [8] was “Agonist” in each case.
On to `O=C(O)C[C@@H]1CC[C@H](c2ccc(-c3noc(-c4ccc(C5CCCC5)c(F)c4)n3)cc2)N1` (racemic), for which the half-inhibitory concentration (IC50) in [1] is greater than 10000 nM; in data set [2], 7600 nM; in [3] it was 2 nM; in [4], 2100 nM; in data set [5], 30 nM. The Activity entry in [6], in [7] and in data set [8] was “Agonist” each time.
Take `O=C(O)C[C@@H]1CC[C@H](c2ccc(-c3noc(-c4ccc(C5CCCCC5)cc4)n3)cc2)N1` (racemic): the IC50 is greater than 10000 nM in data set [1]; 1700 nM in data set [2]; 0.7 nM in data set [3]; 350 nM in data set [4]; 20 nM in data set [5]. The Activity result in [6], in [7] and in data set [8] was “Agonist” each time.
Regarding `CC(C)Cc1ccc(-c2nc(-c3ccc([C@@H]4CC[C@@H](CCC(=O)O)N4)cc3)no2)cc1` (racemic), the IC50 is greater than 10000 nM in [1]; 6700 nM in data set [2]; 5.7 nM in data set [3]; 630 nM in data set [4]; 80 nM in data set [5]. The Activity result in data set [6], in data set [7] and in data set [8] was “Agonist” in each case.
On to `O=C(O)C[C@@H]1CC[C@H](c2ccc(-c3noc(-c4ccc([C@@H]5CCC(F)(F)C5)cc4)n3)cc2)N1` (stereo in doubt; form 1) [listing 1 of 2 here], for which the IC50 in [1] (cho) was greater than 10000 nM; in [2], 7800 nM; in data set [3], 2.9 nM; in [4] it was 1500 nM; in [5] it was 19 nM.
As for `CC(C)Cc1ccc(-c2nc(-c3ccc([C@H]4CC[C@@H](CCC(=O)O)N4)cc3)no2)cc1` (racemic), the half-maximal inhibitory concentration (IC50) is greater than 10000 nM in data set [1]; greater than 10000 nM in data set [2]; 4.5 nM in data set [3]; 540 nM in data set [4]; 30 nM in data set [5]. Further, the Activity entry in data set [6], in data set [7] and in [8] was “Agonist” each time.
Take `CC(C)Cc1ccc(-c2nc(-c3ccc([C@@H]4CC[C@@H](CC(=O)O)N4)cc3)no2)cc1` (racemic): the IC50 in data set [1] was greater than 10000 nM; in data set [2], greater than 10000 nM; in data set [3], 8 nM; in [4], 700 nM; in data set [5] it was 100 nM. For the same molecule, the Activity entry in data set [6], in [7] and in [8] was “Agonist” throughout. Also, the clearance in data set [9] stood at 8.4 mL/min/kg. For the same molecule, the Vd in data set [10] was found to be 3 L/kg. Further, the half-life in data set [11] was 3.5 h. The same molecule gave a bioavailability in data set [12] of 40%. For the same molecule, the result in the data set on Mus musculus [13] was Active.
For the molecule `O=C(O)C[C@@H]1CC[C@H](c2ccc(-c3noc(-c4ccc(C5CCCC5)cc4F)n3)cc2)N1` (racemic), the IC50 in data set [1] is greater than 10000 nM; in [2] it was greater than 10000 nM; in [3], 2.7 nM; in data set [4] it was 1400 nM; in [5], 60 nM. Moreover, the Activity result in [6], in [7] and in [8] was “Agonist” in each case.
Turning to `O=C(O)C[C@@H]1CC[C@H](c2ccc(-c3noc(-c4ccc([C@@H]5CCC(F)(F)C5)cc4)n3)cc2)N1` (stereo in doubt; form 2) [listing 2 of 2 here], the Activity result in data set [6], in data set [7] and in data set [8] was “Agonist” each time.
With `CC(C)Cc1ccc(-c2nc(-c3ccc([C@@H]4CC[C@@H](C(=O)O)N4)cc3)no2)cc1` (racemic), the half-inhibitory concentration (IC50) is greater than 10000 nM in [1]; 10000 nM in [2]; 17 nM in [3]; 300 nM in data set [4]; 180 nM in [5]. Also, the Activity result in [6], in data set [7] and in [8] was “Agonist” each time.
Take `O=C(O)C[C@@H]1CC[C@H](c2ccc(-c3noc(-c4ccc([C@@H]5CCC(F)(F)C5)cc4)n3)cc2)N1` (stereo in doubt; form 1) [listing 2 of 2 here]: the Activity result in [6], in [7] and in data set [8] was “Agonist” in each case.

As usually defined, the IC50 is the concentration needed to halve the response being measured. Broadly, the half-life is the time needed for the level to fall by half in the phase considered. A low value points to rapid decline. The bioavailability is dose-corrected exposure relative to a reference, in per cent. For orientation: ED50 means the dose at which the effect has come halfway, by size or by number of responders.

These data come from ChEMBL document CHEMBL1147803, “2,5-Disubstituted pyrrolidine carboxylates as potent, orally active sphingosine-1-phosphate (S1P) receptor agonists” (Bioorg Med Chem Lett, 2006).
